PubChem BioAssay AID651748 (Johns Hopkins Ion Channel Center, 2012)
Active and inactive are the calls of the source.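 Rule for the calls: active = a fitted dose response curve plus choline uptake above 120% of control at 33.3 µM; inactive = the rest.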

Target: High affinity choline transporter 1 (Homo sapiens) (UniProt Q9GZV3)
Experiment: CHT activators enhancing choline uptake, dose response, orthogonal assay for CHT activator project, cell-based, 3H-choline uptake, radioactive, HEK293 CHT LV-AA (AID 651748)
Details: HEK293 hCHT LV-AA cells; series mostly up to 33.3 µM
Outline: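 Material: CHT LV-AA-expressing HEK293 cells | Timing: 15 min pre-incubation plus 15 min uptake, 37 °C | Detection: Tritium scintillation counting | Control set: Buffer 100%, HC-3 0%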

Chain of High affinity choline transporter 1 (Homo sapiens) (Q9GZV3 whole entry, looked up): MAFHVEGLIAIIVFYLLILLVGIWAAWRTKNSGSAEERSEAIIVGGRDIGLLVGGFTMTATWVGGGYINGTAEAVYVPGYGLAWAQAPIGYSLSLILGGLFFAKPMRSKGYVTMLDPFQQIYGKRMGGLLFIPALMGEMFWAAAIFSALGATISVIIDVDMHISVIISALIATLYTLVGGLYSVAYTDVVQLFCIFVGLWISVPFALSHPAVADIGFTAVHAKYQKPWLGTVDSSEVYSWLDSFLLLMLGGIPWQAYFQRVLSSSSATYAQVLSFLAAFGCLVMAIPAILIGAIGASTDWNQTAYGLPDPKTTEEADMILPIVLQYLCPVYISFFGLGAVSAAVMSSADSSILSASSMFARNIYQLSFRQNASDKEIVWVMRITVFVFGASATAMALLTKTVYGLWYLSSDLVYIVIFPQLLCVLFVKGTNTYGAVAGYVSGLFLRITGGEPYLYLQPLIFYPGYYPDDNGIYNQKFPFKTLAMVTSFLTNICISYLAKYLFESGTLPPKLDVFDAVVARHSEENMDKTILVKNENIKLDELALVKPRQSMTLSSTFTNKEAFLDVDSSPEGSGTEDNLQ

Question: With `c1ccc(NCc2nc3ccccc3n2CCOc2ccccc2)cc1` as the compound, how does the outcome read?
Answer: inactive

Question: `COc1ccc(NCc2nc3ccccc3n2CCOc2ccccc2Cl)cc1` was tested. Which outcome did it give?
Answer: inactive

Question: `O=C1N(Cc2cccc(Cl)c2)C[C@@H]2C[C@@H](c3cccn3-c3ccccn3)N3CCC[C@@]123` was tested. Which outcome did it give?
Answer: inactive

Question: With `O=C(c1cccc(C(F)(F)F)c1)C1CCCN(Cc2cccn2-c2ncccn2)C1` (centres undefined) as the compound, how does the outcome read?
Answer: inactive

Question: Which outcome does the source give for `Fc1ccc(NCc2nc3ccccc3n2CCOc2ccccc2)cc1` here?
Answer: inactive

Question: `CCOc1ccc(NCc2nc3ccccc3n2CCOc2ccccc2)cc1` was tested. Which outcome did it give?
Answer: inactive

Question: For `Cc1cccc(NCc2nc3ccccc3n2CCOc2ccccc2)c1`, which outcome is on record?
Answer: inactive

Question: How did the outcome turn out when `Cc1ccc(NCc2nc3ccccc3n2CCOc2ccccc2)cc1` was run?
Answer: inactive

Question: `Brc1ccc(NCc2nc3ccccc3n2CCOc2ccccc2)cc1` was tested. Which outcome did it give?
Answer: inactive

Question: `CC(C)CN1CCN(Cc2cccn2-c2ccc(Cl)cn2)CC1CCO` (centres undefined) was tested. Which outcome did it give?
Answer: inactive

Question: Which outcome does the source give for `Clc1ccc(NCc2nc3ccccc3n2CCOc2ccccc2)cc1` here?
Answer: inactive

Question: With `Cc1ccccc1NCc1nc2ccccc2n1CCOc1ccccc1` as the compound, how does the outcome read?
Answer: inactive

Question: How did the outcome turn out when `COc1ccccc1NCc1nc2ccccc2n1CCOc1ccccc1` was run?
Answer: inactive

Question: For `COc1ccc(NCc2nc3ccccc3n2CCOc2ccccc2)cc1`, which outcome is on record?
Answer: inactive
